Screening data (PubChem BioAssay)
In the library only some 0.68% were active in any assay of this set; here they are far more common.
HMGR II inh: inhibitors of class II HMG-CoA reductase from Enterococcus faecalis. purified E. faecalis HMGR, NADPH absorbance 340 nm kinetic. inhibition, % at 10 µM. 190,000 tested, 0.41% active. AID 1066;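 active = inhibition above a set limit, the median over all tested compounds plus 3 SD, cut at about 9.5% in these data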;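 also: enzyme runs in reverse so mevalonate oxidation gives rising NADPH absorbance; 0% = complete reaction with DMSO and 100% = background rate lacking mevalonate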
Furin inhibitor: blocks human furin protease activity; P09958; purified furin, fluorogenic substrate cleavage; inhibition, % at 20 µM or 30 µM; 220,000 tested, 0.061% active; in the data active = inhibition above about 25%
Target sequence (P09958 108-714 limits assumed): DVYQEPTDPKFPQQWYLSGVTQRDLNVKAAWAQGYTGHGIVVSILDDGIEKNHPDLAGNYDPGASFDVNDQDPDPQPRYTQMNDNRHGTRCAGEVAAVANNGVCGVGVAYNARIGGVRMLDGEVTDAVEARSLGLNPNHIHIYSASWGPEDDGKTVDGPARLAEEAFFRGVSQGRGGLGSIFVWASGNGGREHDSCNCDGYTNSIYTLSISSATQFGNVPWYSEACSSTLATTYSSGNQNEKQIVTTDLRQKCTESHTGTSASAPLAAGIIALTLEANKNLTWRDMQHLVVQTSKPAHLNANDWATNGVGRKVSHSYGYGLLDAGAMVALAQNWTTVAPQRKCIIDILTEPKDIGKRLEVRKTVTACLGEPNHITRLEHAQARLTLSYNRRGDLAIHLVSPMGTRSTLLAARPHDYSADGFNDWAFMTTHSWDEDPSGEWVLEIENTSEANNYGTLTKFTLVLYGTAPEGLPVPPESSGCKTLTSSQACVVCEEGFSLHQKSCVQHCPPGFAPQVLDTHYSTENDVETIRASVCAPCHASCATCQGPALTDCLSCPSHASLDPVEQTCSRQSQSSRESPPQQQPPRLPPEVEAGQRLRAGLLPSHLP
TNAP inh no acc: TNAP (human) inhibition, acceptor-free conditions. purified TNAP, CDP-star luminescence, 30 min. inhibition, % at 20 µM. 200,000 tested, 0.26% active;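 active = tissue-nonspecific alkaline phosphatase inhibition above about 50% at 20 µM in the single-dose screen, limit read from the data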;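 also: 0% = DMSO negative control and 100% = EDTA positive control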
Pf gametocyte: inhibitors of late stage P. falciparum gametocyte viability. AID 743093. inhibition, % at 10.9 µM. P. falciparum stage V gametocytes, ATP luminescence, 24 h. 150,000 tested, 0.065% active;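 active = inhibition above the mean plus 3 SD of compounds within the control limits, set per campaign, cut at about 38% in these data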;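 also: 0% = DMSO wells and 100% = medium only without gametocytes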
TNAP act hiacc: TNAP (human) activation, high acceptor; AID 1136; purified TNAP, CDP-star luminescence, 1 M DEA, 30 min; hits give high values; 0 = EDTA background, 1 = DMSO-only activity; 200,000 tested, under 10 active; activation factor at 20 µM;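 active = activation factor at least 2 at 20 µM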
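Measured by: Luminescent substrate turnover signal | Test system: Human TNAP | Input: TNAP 1/800 final | Dosing: 20 µM single point | Schedule: 30 min, room temperature | Controls: EDTA wells as negative control, DMSO wells as positive control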
TNAP inh hi DEA: blocks human TNAP under high phosphate acceptor concentration. purified TNAP, CDP-star luminescence, 1 M DEA. inhibition, % at 20 µM. 200,000 tested, 0.03% active;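 active = over 50% inhibition of tissue-nonspecific alkaline phosphatase at 20 µM in the single-dose screen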;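 also: plate controls were DMSO wells for no effect and EDTA-quenched wells as full inhibition for full effect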
Starred values were filed as active, the others as inactive.

What do the screens show for `COc1ccc(Cn2c(O)c(/C=N/NC(=O)c3ccccc3)c(=O)[nH]c2=O)cc1`?
HMGR II inh: 4; Furin inhibitor: -26; TNAP inh no acc: 71*; TNAP act hiacc: 1; TNAP inh hi DEA: 0

What do the screens show for `Cc1ccc(-n2c(O)c(/C=N/c3ncc(Br)cc3Br)c(=O)[nH]c2=O)cc1`?
HMGR II inh: 10.0*; Furin inhibitor: -12; TNAP inh no acc: -3; Pf gametocyte: -3; TNAP act hiacc: 1; TNAP inh hi DEA: -2

How did Oc1ccc(/C=N/NP(=S)(c2ccccc2)c2ccccc2)cc1O do in these assays?
HMGR II inh: -5; Furin inhibitor: -16; TNAP inh no acc: 77*; Pf gametocyte: -29; TNAP act hiacc: 0.8; TNAP inh hi DEA: 18

Results for Cn1c2ccccc2c2cnn(CC(=O)N3CCC4(CC3)OCCO4)c(=O)c21 ?
HMGR II inh: 2; Furin inhibitor: -16; TNAP inh no acc: -11; TNAP act hiacc: 1; TNAP inh hi DEA: -1

How did O=C(c1cc(F)ccc1F)C1CCCN(CCCc2ccccc2)C1 (centres undefined) do in these assays?
HMGR II inh: 9.6*; Furin inhibitor: -20; TNAP inh no acc: -4; TNAP act hiacc: 1; TNAP inh hi DEA: 0

How did CCOc1ccc(-n2c(O)c(N=Nc3c(C)n(C)n(-c4ccccc4)c3=O)c(=O)[nH]c2=O)cc1 do in these assays?
Furin inhibitor: 25*; Pf gametocyte: -8

Results for Cc1c2cnn(CC(=O)N3CCC4(CC3)OCCO4)c(=O)c2c(C)n1Cc1ccccc1F ?
HMGR II inh: 12*; Furin inhibitor: -29; TNAP inh no acc: -2; TNAP act hiacc: 1; TNAP inh hi DEA: 4

How did COc1cc(/C=C/[N+](=O)[O-])ccc1O do in these assays?
HMGR II inh: -2; Furin inhibitor: -18; TNAP inh no acc: 53*; TNAP act hiacc: 0.6; TNAP inh hi DEA: 38

Results for COc1ccc(C(=O)C2CCCN(Cc3cnc(C)s3)C2)c(OC)c1 (centres undefined) ?
HMGR II inh: 16*; Furin inhibitor: -20; TNAP inh no acc: -9; TNAP act hiacc: 1.1; TNAP inh hi DEA: -7

How did CC1=C2C3OC(=O)C(C)C3CC[C@@]2(C)C=CC1=O (some centres undefined) do in these assays?
Furin inhibitor: -27

Results for Cc1c(N=Nc2c(O)[nH]c(=S)[nH]c2=O)c(=O)n(-c2ccccc2)n1C ?
HMGR II inh: -11; Furin inhibitor: 16; TNAP inh no acc: 2; TNAP act hiacc: 0.9; TNAP inh hi DEA: 14

What do the screens show for `Cc1ccc(N2C(=O)/C(=C/c3ccc(CN(CCC#N)S(C)(=O)=O)o3)C(=O)NC2=S)cc1`?
HMGR II inh: -12; Furin inhibitor: -6; TNAP inh no acc: 7; TNAP act hiacc: 0.9; TNAP inh hi DEA: 6

What do the screens show for `CC(Cc1ccccc1)NC(=O)Cc1ccc(N(C)C)cc1` (centres undefined)?
HMGR II inh: 11*; Furin inhibitor: -13; TNAP inh no acc: 14; Pf gametocyte: 9; TNAP act hiacc: 1; TNAP inh hi DEA: -3

Results for O=c1[nH]c(=S)[nH]c(O)c1/C=N/N1CCOCC1 ?
Furin inhibitor: -6; Pf gametocyte: -4

How did OC(Cn1c2ccccc2c2ccccc21)C[n+]1cccc2ccccc21 (centres undefined) do in these assays?
HMGR II inh: -21; Furin inhibitor: -16; TNAP inh no acc: 10; TNAP act hiacc: 1; TNAP inh hi DEA: -4

What do the screens show for `CC(=O)O[C@@H]1[C@H]2CC[C@@H]3[C@]1(C[C@@H](OC(C)=O)[C@@]1(O)C([C@@H]4O[C@@H]4C1(C)C)[C@]3(C)O)C[C@@]2(C)O` (some centres undefined)?
HMGR II inh: -5; Furin inhibitor: -19; TNAP inh no acc: -10; Pf gametocyte: 4; TNAP act hiacc: 1.1; TNAP inh hi DEA: -7

What do the screens show for `O=C(c1cc(F)ccc1F)C1CCCN(Cc2cccc(Cl)c2)C1` (centres undefined)?
HMGR II inh: -3; Furin inhibitor: -11; TNAP inh no acc: -12; Pf gametocyte: 22; TNAP act hiacc: 1.1; TNAP inh hi DEA: -8
